Data from ChEMBL document CHEMBL1150426, “New C5-alkylated indolobenzazepinones acting as inhibitors of tubulin polymerization: cytotoxic and antitumor activities” (J Med Chem, 2008).

Legend:
[1] = test system: B16-F10; assay: Antiproliferative activity against mouse B16F10 cells after 72 hrs; assay type: functional, cell-based; conditions: B16-F10, 72 h
How it was run: (§1)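 Cells were seeded at 5 × 10³ per well and cultured for 24 h. Test compound in DMSO (under 0.1%) was then added for 72 h. Resazurin was added for 2 h, and fluorescence was read at ex 560 nm / em 590 nm. IC50 was taken as the concentration giving a 50% fall in fluorescence versus untreated cells. Runs were done in triplicate.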

[2] = test system: HCT-116; assay: Antiproliferative activity against human HCT116 cells after 72 hrs; assay type: functional, cell-based; conditions: HCT-116, 72 h; how it was run: as §1
[3] = test system: MDA-MB-231; assay: Antiproliferative activity against human MDA-MB-231 cells after 72 hrs; assay type: functional, cell-based; conditions: MDA-MB-231, 72 h; how it was run: as §1
[4] = test system: KB; assay: Cytotoxicity against human KB cells after 72 hrs; assay type: functional, cell-based
How it was run: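 KB cells in EMEM (4.5 g/L glucose, 10% FCS, 1% glutamine) seeded 5 × 10³/well, dosed after 24 h with compound in DMSO (<0.1%). 72 h exposure, then resazurin 2 h; fluorescence ex 560/em 590 nm. IC50 = 50% fluorescence decrease versus untreated; triplicate.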

[5] = test system: MDA-MB-435; assay: Antiproliferative activity against human MDA-MB-435 cells after 72 hrs; assay type: functional, cell-based; conditions: MDA-MB-435, 72 h; how it was run: as §1
[6] = Antitumor activity against human U87 tumor transplanted in chick chorio-allantoic membrane assessed as reduction of tumor volume at 10 uM after 4 days; assay type: functional, U-87MG ATCC; parameters: scale not given: the % may be the effect or the level left
How it was run: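 U87 glioma cells (5 × 10⁶ in 20 µL medium) grafted on chick CAM on embryonic day 10; size-matched tumors grouped on day 2. 20 µL drug at 10 µM applied locally once daily, days 3–6 of tumor growth; controls got solvent. Volume V = 4/3πr³ from length and width, six tumors per group.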

[7] = Inhibition of sheep brain tubulin polymerization; parameters: species or system Ovis aries
How it was run: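 Sheep brain tubulin (about 2–3 mg/mL), purified by two assembly–disassembly cycles, in 0.1 M MES, 0.5 mM MgCl₂, 1 mM EGTA, 1 mM GTP, pH 6.6. Assembly followed by turbidity at 350 nm, 37 °C.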

[8] = test system: A549; assay: Antiproliferative activity against human A549 cells after 72 hrs; assay type: functional, cell-based; conditions: A549, 72 h; how it was run: as §1
[9] = Antitumor activity against human U87 tumor transplanted in chick chorio-allantoic membrane assessed as reduction of tumor volume at 100 uM after 4 days; assay type: functional, U-87MG ATCC; parameters: scale not given: the % may be the effect or the level left
How it was run: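 On embryonic day 10, 5 × 10⁶ U87 glioma cells were placed on the chick CAM. On day 2 of tumor growth, size-matched tumors were split into groups. From day 3 to day 6, 20 µL of compound at 100 µM was applied locally once daily, and controls got solvent. Volume was calculated as V = 4/3πr³ with r = 1/2√(length × width), using six tumors per group.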

Compound | IC50 [4] [nM] | IC50 [7] [nM] | also measured
COc1cc2c(c(OC)c1OC)-c1ccc(OC)c(=O)cc1[C@@H](NC(C)=O)CC2 [COLCHICINE] | 20 |  | IC50 [1]: 29 nM; IC50 [2]: 40 nM; IC50 [3]: 70 nM; IC50 [5]: 40 nM; Activity [6]: 50%
CC[C@H]1NC(=O)c2[nH]c3ccccc3c2-c2ccccc21 | 35 | 1800 | 
CC1NC(=S)c2[nH]c3ccccc3c2-c2ccccc21 (racemic) | 360 |  | 
CCCC1NC(=O)c2[nH]c3ccccc3c2-c2ccccc21 (racemic) | 32 | 2000 | 
CCC1NC(=O)c2[nH]c3ccc(F)cc3c2-c2ccccc21 (racemic) | 500 | 3600 | 
O=C1NCc2ccccc2-c2c1[nH]c1ccccc21 | 550 |  | 
C[C@@H]1NC(=O)c2[nH]c3ccccc3c2-c2ccccc21 | 80 | 1900 | 
C[C@H]1NC(=O)c2[nH]c3ccccc3c2-c2ccccc21 | 340 |  | 
COc1cc2c(c(OC)c1OC)-c1ccc(O)cc1[C@@H](NC(C)=O)CC2 [N-ACETYLCOLCHINOL] | 75 | 3000 | IC50 [1]: 72 nM; IC50 [2]: 100 nM; IC50 [3]: 700 nM; IC50 [5]: 140 nM; IC50 [8]: 250 nM; Activity [9]: 42%
